Key:
[1] = target: T1, Urokinase-type plasminogen activator (Homo sapiens, UniProt P00749); experiment: Competitive inhibition of human uPA using pyroGlu-Gly-Arg-p-NA.HCl as substrate preincubated for 15 mins prior substrate addition measured for 10 mins by spectrophotometry
Procedure, shortened: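 Human uPA (about 1 mU) in 50 mM Tris pH 8.8 at 37 °C. […] Initial rate taken over 0–0.25 absorbance units in 10 min. Duplicates; IC50 is the concentration giving 50% activity.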

[2] = target: Tissue-type plasminogen activator (Homo sapiens, UniProt P00750); experiment: Inhibition of recombinant tPA using H-D-Ile-Pro-Arg-pNA.2HCl as substrate preincubated for 15 mins prior substrate addition measured for 10 mins by spectrophotometry
Tissue-type plasminogen activator, sequence (P00750 whole entry): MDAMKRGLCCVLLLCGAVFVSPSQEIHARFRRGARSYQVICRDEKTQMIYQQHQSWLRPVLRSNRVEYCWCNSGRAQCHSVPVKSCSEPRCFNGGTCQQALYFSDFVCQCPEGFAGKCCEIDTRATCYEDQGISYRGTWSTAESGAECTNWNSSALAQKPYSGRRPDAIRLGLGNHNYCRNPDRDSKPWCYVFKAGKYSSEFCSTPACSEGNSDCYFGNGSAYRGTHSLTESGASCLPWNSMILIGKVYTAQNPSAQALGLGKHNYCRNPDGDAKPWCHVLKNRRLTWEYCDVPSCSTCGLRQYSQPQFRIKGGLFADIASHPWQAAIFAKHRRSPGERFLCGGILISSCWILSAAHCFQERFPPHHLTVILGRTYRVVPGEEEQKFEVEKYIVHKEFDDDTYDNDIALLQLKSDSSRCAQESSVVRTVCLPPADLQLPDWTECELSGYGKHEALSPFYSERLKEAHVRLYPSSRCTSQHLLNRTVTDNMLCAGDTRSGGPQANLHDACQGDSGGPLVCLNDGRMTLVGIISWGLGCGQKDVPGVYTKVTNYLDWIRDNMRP
Procedure, shortened: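 Recombinant tPA, about 5 mU, in Tris buffer pH 8.3, with inhibitor at 0–250 µM final from DMSO stocks, preincubated 15 min at 37 °C. […] Initial rate came from 405 nm absorbance (0–0.25 AU, 10 min) at 37 °C, measured in duplicate. IC50 was the inhibitor level reducing activity to 50%.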

[3] = target: T1, Urokinase-type plasminogen activator; experiment: Inhibition of human uPA using pyroGlu-Gly-Arg-p-NA.HCl as substrate preincubated for 15 mins prior substrate addition measured for 10 mins by spectrophotometry
Prothrombin = Prothrombin (Homo sapiens, UniProt P00734); experiment: Inhibition of human plasma thrombin using pyroGlu-Pro-Arg-p-NA.HCl as substrate preincubated for 15 mins prior substrate addition measured for 10 mins by spectrophotometry
Procedure, shortened: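 Human plasma thrombin (about 5 mU) in Tris pH 8.3 was given a 15-min 37 °C preincubation with inhibitor at 0–250 µM final, from DMSO stocks. […] Absorbance at 405 nm gave the initial rate over 0–0.25 AU in 10 min, at 37 °C, in duplicate. IC50 was taken as 50% activity loss.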

Plasminogen = Plasminogen (Homo sapiens, UniProt P00747); experiment: Inhibition of human plasma plasmin using pyroGlu-Pro-Arg-p-NA.HCl as substrate preincubated for 15 mins prior substrate addition measured for 10 mins by spectrophotometry
Plasminogen, sequence (P00747 97-580 limits assumed): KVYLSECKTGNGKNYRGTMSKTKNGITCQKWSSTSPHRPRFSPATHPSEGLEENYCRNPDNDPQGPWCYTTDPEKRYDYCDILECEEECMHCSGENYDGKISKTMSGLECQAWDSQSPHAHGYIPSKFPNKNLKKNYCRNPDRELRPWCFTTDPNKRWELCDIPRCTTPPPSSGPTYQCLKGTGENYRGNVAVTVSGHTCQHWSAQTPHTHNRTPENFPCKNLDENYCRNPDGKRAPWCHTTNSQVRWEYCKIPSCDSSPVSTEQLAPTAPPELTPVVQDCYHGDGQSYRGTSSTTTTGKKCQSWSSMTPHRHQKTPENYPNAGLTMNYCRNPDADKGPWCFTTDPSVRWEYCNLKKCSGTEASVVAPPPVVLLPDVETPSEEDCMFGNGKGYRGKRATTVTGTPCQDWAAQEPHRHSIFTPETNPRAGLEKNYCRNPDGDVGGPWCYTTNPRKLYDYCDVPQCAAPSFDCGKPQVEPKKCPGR
Plasminogen, sequence (P00747 581-810 limits assumed): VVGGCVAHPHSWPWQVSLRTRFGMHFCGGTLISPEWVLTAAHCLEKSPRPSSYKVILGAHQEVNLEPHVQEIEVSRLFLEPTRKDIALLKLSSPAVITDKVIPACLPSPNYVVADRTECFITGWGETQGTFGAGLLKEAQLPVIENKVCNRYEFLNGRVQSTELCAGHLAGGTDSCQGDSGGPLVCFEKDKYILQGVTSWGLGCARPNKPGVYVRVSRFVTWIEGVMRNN
Procedure, shortened: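 Plasmin from human plasma, about 5 mU, in Tris buffer pH 7.4, preincubated 15 min at 37 °C with inhibitor (0–250 µM final, DMSO stocks). […] Initial rate was read at 405 nm (0–0.25 AU within 10 min) at 37 °C. Assays ran in duplicate, and IC50 was the concentration halving activity.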

[4] = target: T1, Urokinase-type plasminogen activator; experiment: Non-competitive inhibition of human uPA using pyroGlu-Gly-Arg-p-NA.HCl as substrate preincubated for 15 mins prior substrate addition measured for 10 mins by spectrophotometry

SMILES	IC50 [3] [µM]	also measured
N=C(N)c1ccc2cc(C(=O)Nc3ccccc3)ccc2c1	13	Ki [1]: 1.9 µM; IC50 [2]: 125 µM; IC50 (Prothrombin): 56 µM; IC50 (Plasminogen): 22 µM
CCOC(=O)N1CCN(C(=O)[C@H](Cc2cccc(C(=N)N)c2)NS(=O)(=O)c2c(C(C)C)cc(C(C)C)cc2C(C)C)CC1		Ki [2]: 4.9 µM
COc1cc(NC(=O)c2ccc3cc(C(=N)N)ccc3c2)cc(OC)c1	2.6	IC50 [2]: > 62 µM; IC50 (Prothrombin): > 62 µM; IC50 (Plasminogen): 13 µM
C[C@H](NC(=O)[C@@H](CO)NS(=O)(=O)Cc1ccccc1)C(=O)NCc1ccc(C(=N)N)cc1		Ki [2]: 7.4 µM; Ki (Prothrombin): 0.1 µM
COc1ccc2cc(S(=O)(=O)Nc3ccc(-c4cccc(C(F)(F)F)c4)cc3)ccc2c1	4.1	IC50 [2]: 13 µM
N=C(N)c1ccc(/C=C2/N=C(c3ccccc3)OC2=O)cc1	0.2	IC50 [2]: > 100 µM; IC50 (Prothrombin): > 100 µM; IC50 (Plasminogen): > 100 µM
N#Cc1ccc2cc(C(=O)Nc3ccccc3)ccc2c1	> 62	
O=C(Nc1ccccc1)c1ccc2ccccc2c1	> 62	
O=C(Nc1ccccc1)c1ccc2cc(Br)ccc2c1	> 62	
Nc1ccc2cc(C(=O)Nc3ccccc3)ccc2c1	> 62	
COc1ccc2cc(C(=O)Nc3ccccc3)ccc2c1	> 62	
COC(=O)c1ccc2cc(C(=O)Nc3ccccc3)ccc2c1	> 62	
O=C(O)c1ccc2cc(C(=O)Nc3ccccc3)ccc2c1	> 62	
NC(=O)c1ccc2cc(C(=O)Nc3ccccc3)ccc2c1		IC50 [4]: 15 µM
COc1cc(NC(=O)c2ccc3cc(C(N)=O)ccc3c2)cc(OC)c1	30	
NCc1ccc(NC(=O)c2ccc3cc(C(N)=O)ccc3c2)cc1	45	
COC(=O)c1cccc(-c2ccc(NC(=O)c3ccc4ccccc4c3)cc2)c1	16	
COc1cccc(-c2ccc(NC(=O)c3ccc4ccccc4c3)cc2)c1	9.8	
COC(=O)c1cccc(-c2ccc(NC(=O)c3ccc4cc(C(N)=O)ccc4c3)cc2)c1	3.6	IC50 [2]: 11 µM; IC50 (Prothrombin): > 125 µM; IC50 (Plasminogen): > 125 µM
COc1cccc(-c2ccc(NC(=O)c3ccc4cc(C(N)=O)ccc4c3)cc2)c1	2.9	IC50 [2]: 5.7 µM; IC50 (Prothrombin): > 62 µM; IC50 (Plasminogen): 12 µM
NC(=O)c1ccc2cc(C(=O)Nc3ccc(-c4cccc(C(F)(F)F)c4)cc3)ccc2c1		IC50 [4]: 2.4 µM; IC50 [2]: 3.4 µM; IC50 (Prothrombin): > 62 µM; IC50 (Plasminogen): 6.3 µM
NC(=O)c1ccc2cc(C(=O)Nc3ccc(-c4cccc(Cl)c4)cc3)ccc2c1	8.1	
COc1ccc(-c2ccc(NC(=O)c3ccc4cc(C(N)=O)ccc4c3)cc2OC)cc1	6.4	IC50 [2]: 9.7 µM
COC(=O)c1cccc(-c2ccc(NC(=O)c3ccc4cc(C(=O)OC)ccc4c3)cc2)c1	14	
COc1cccc(-c2ccc(NC(=O)c3ccc4cc(C#N)ccc4c3)cc2)c1	20	
COC(=O)c1cccc(-c2ccc(NC(=O)c3ccc4cc(C#N)ccc4c3)cc2)c1	9	
N#Cc1ccc2cc(C(=O)Nc3ccc(-c4cccc(C(=O)O)c4)cc3)ccc2c1	> 250	

SMILES	IC50 [3] [µM]	also measured
COC(=O)c1cccc(-c2ccc(NC(=O)c3ccc4cc(OC)ccc4c3)cc2)c1	4	IC50 [2]: 8.4 µM; IC50 (Prothrombin): > 62 µM; IC50 (Plasminogen): 4 µM
COc1cccc(-c2ccc(NC(=O)c3ccc4cc(OC)ccc4c3)cc2)c1	4	IC50 [2]: 21 µM; IC50 (Prothrombin): > 62 µM; IC50 (Plasminogen): 20 µM
COc1ccc2cc(C(=O)Nc3ccc(-c4cccc([N+](=O)[O-])c4)cc3)ccc2c1	2.6	IC50 [2]: 8.6 µM; IC50 (Prothrombin): > 62 µM; IC50 (Plasminogen): 31 µM
COc1ccc2cc(C(=O)Nc3ccc(-c4cccc(C(F)(F)F)c4)cc3)ccc2c1		IC50 [4]: 2.1 µM; IC50 [2]: 5.3 µM; IC50 (Prothrombin): > 62 µM; IC50 (Plasminogen): 6.5 µM
COc1ccc(-c2ccc(NC(=O)c3ccc4cc(OC)ccc4c3)cc2)cc1	12	
COc1ccc2cc(C(=O)Nc3ccc(-c4ccc(OC)c(OC)c4)cc3)ccc2c1	31	
COc1ccc(-c2ccc(NC(=O)c3ccc4cc(OC)ccc4c3)cc2OC)cc1	> 31	
COC(=O)c1cccc(-c2ccc(NC(=O)c3ccc4cc(Cl)ccc4c3)cc2)c1	7	
COC(=O)c1cccc(-c2ccc(NC(=O)c3ccc4cc(Br)ccc4c3)cc2)c1	11	
COC(=O)c1cccc(-c2ccc(NC(=O)c3ccc4cc(N)ccc4c3)cc2)c1	31	
COC(=O)c1cccc(-c2ccc(NS(=O)(=O)c3ccc4ccccc4c3)cc2)c1	16	
COC(=O)c1ccc(-c2ccc(NS(=O)(=O)c3ccc4ccccc4c3)cc2)cc1	9.8	
COc1cccc(-c2ccc(NS(=O)(=O)c3ccc4ccccc4c3)cc2)c1	31	
COc1ccc2cc(S(=O)(=O)Nc3ccc(-c4ccccc4)cc3)ccc2c1	31	
COC(=O)c1cccc(-c2ccc(NS(=O)(=O)c3ccc4cc(OC)ccc4c3)cc2)c1		IC50 [4]: 2.8 µM; IC50 [2]: 26 µM; IC50 (Prothrombin): > 62 µM; IC50 (Plasminogen): > 62 µM
COc1ccc2cc(S(=O)(=O)Nc3ccc(-c4cccc(C(N)=O)c4)cc3)ccc2c1	> 62	
COc1ccc2cc(S(=O)(=O)Nc3ccc(-c4cccc(F)c4)cc3)ccc2c1	> 62	
COc1ccc2cc(S(=O)(=O)Nc3ccc(-c4cccc(Cl)c4)cc3)ccc2c1	> 62	
COc1cccc(-c2ccc(NS(=O)(=O)c3ccc4cc(OC)ccc4c3)cc2)c1	19	
COc1ccc2cc(S(=O)(=O)Nc3ccc(-c4cccc([N+](=O)[O-])c4)cc3)ccc2c1	6.9	
COc1ccc2cc(S(=O)(=O)Nc3ccc(-c4cccc(N)c4)cc3)ccc2c1	62	
COC(=O)c1ccc(-c2ccc(NS(=O)(=O)c3ccc4cc(OC)ccc4c3)cc2)cc1	16	
COc1ccc(-c2ccc(NS(=O)(=O)c3ccc4cc(OC)ccc4c3)cc2)cc1	23	
COc1ccc2cc(S(=O)(=O)Nc3ccc(-c4ccc(OC)c(OC)c4)cc3)ccc2c1	8	
COc1ccc(-c2ccc(NS(=O)(=O)c3ccc4cc(OC)ccc4c3)cc2OC)cc1	8	
[H]/N=C(\N)c1ccc2cc(C(=O)Nc3ccc(CN)cc3)ccc2c1		IC50 [2]: > 62 µM; IC50 (Prothrombin): > 62 µM; IC50 (Plasminogen): > 62 µM
